Key:
[1] = target: Human immunodeficiency virus type 1 reverse transcriptase (Human immunodeficiency virus 1, UniProt Q72547); assay: Inhibition of recombinant HIV-1 RT assessed as inhibition of biotin-dUTP incorporation by colorimetric analysis
Outline: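 Highly purified recombinant HIV-1 RT was used with a […] homopolymer template primer. Nucleotides were linked to a microtiter plate, and incorporated biotin-dUTP was detected colorimetrically. IC50 is the concentration inhibiting biotin-dUTP incorporation by 50%.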

[2] = system: Human immunodeficiency virus 1; assay: Antiviral activity against HIV-1 RES056 harboring RT K103N/Y181C mutant gene infected human MT4 cells assessed as inhibition in viral syncytium formation by MTT assay; type: functional, organism-based; conditions: Human immunodeficiency virus 1, RES056, MT4
Outline: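 MT-4 cells infected with double-mutant RT (K103N/Y181C) HIV-1 RES056; compounds added as serial fivefold dilutions in triplicate wells with mock-infected parallels. Cells at 6 × 10⁵ cells/mL. Viability read by MTT after five days at 540 and 690 nm, median OD of three wells. EC50 is the concentration inhibiting virus-induced syncytium formation by 50%.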

[3] = system: Human immunodeficiency virus 2; assay: Antiviral activity against HIV-2 ROD infected human MT4 cells assessed as inhibition in viral syncytium formation by MTT assay; type: functional, organism-based; conditions: Human immunodeficiency virus 2, ISOLATE ROD
Outline: (§1)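 MT-4 cells (6 × 10⁵ cells/mL) infected with HIV-1 IIIB or HIV-2 ROD stock at 100–300 CCID50, with serial fivefold compound dilutions in triplicate wells. After 5 days, viability was read by MTT reduction at 540 and 690 nm, using the median OD of three wells. EC50 is the concentration giving 50% inhibition of virus-induced syncytium formation.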

[4] = Cytotoxicity against mock-infected human MT4 cells by MTT assay; type: cell-based
Outline: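 Mock-infected MT-4 cells (6 × 10⁵ cells/mL) were run in parallel with the infected wells, with serial fivefold compound dilutions in triplicate. After 5 days, viability was read by MTT at 540 and 690 nm, using the median OD of three wells. CC50 is the concentration that reduces OD540 of mock-infected controls by 50%.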

[5] = system: Human immunodeficiency virus 1; assay: Antiviral activity against HIV-1 3B infected human MT4 cells assessed as inhibition in viral syncytium formation by MTT assay; type: functional, organism-based; conditions: Human immunodeficiency virus 1, 3B; outline: as §1
[6] = Selectivity index, ratio of CC50 for human MT4 cells to EC50 for HIV-1 3B; type: toxicity, cell-based; conditions: read-out: Ratio CC50/EC50
Outline: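 SI is the ratio CC50/EC50, both taken from parallel 5-day MTT assays in MT-4 cells. CC50 comes from mock-infected cells and EC50 from HIV-1 IIIB-infected cells.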

With `Cc1cc(C)c(-n2c(SCC(=O)Nc3ccc(S(N)(=O)=O)cc3Br)nc3cnccc32)c(C)c1` the IC50 [1] was 4.4 µM, the EC50 [2] was > 9.7 µM and the EC50 [3] was > 9.7 µM. The CC50 [4] was 9.7 µM, the EC50 [5] was 0.21 µM and the selectivity ratio [6] was 46.

With `Cc1cc(C)c(-n2c(SCC(=O)Nc3ccc(C)cc3[N+](=O)[O-])nc3cccnc32)c(C)c1` the EC50 [3] was > 144 µM, the CC50 [4] was 144 µM and the EC50 [5] was > 144 µM. For the same compound, the selectivity ratio [6] was < 1.

In the case of `Cc1cc(C)c(-n2c(SCC(=O)Nc3ccccc3)nc3cccnc32)c(C)c1`, the EC50 [3] is reported as > 26 µM, the CC50 [4] is reported as 26 µM and the EC50 [5] is reported as > 26 µM. The selectivity ratio [6] was < 1.

In the case of `Cc1cc(C)c(-n2c(SCC(=O)Nc3ccccc3Cl)nc3cnccc32)c(C)c1`, the EC50 [3] is reported as > 19 µM, the CC50 [4] is reported as 19 µM and the EC50 [5] is reported as > 19 µM. For the same compound, the selectivity ratio [6] was < 1.

In the case of `CC(=O)c1ccc(NC(=O)CSc2nc3cccnc3n2-c2c(C)cc(C)cc2C)c(Br)c1`, the EC50 [2] is reported as > 46 µM, the EC50 [3] is reported as > 46 µM and the CC50 [4] is reported as 46 µM. For the same compound, the EC50 [5] was 3.6 µM and the selectivity ratio [6] was 13.

With `Cc1cc(C)c(-n2c(SCC(=O)Nc3ncc(C)cc3Br)nc3cnccc32)c(C)c1` the EC50 [3] was > 61 µM, the CC50 [4] was 61 µM and the EC50 [5] was > 61 µM. The selectivity ratio [6] was < 1.

In the case of `Cc1cc(C)c(-n2c(SCC(=O)Nc3ccccc3)nc3cnccc32)c(C)c1`, the EC50 [3] is reported as > 17 µM, the CC50 [4] is reported as 17 µM and the EC50 [5] is reported as > 17 µM. The selectivity ratio [6] was < 1.

With `Cc1cc(C)c(-n2c(SCC(=O)Nc3ccccc3Br)nc3cccnc32)c(C)c1` the EC50 [3] was > 5.6 µM, the CC50 [4] was 5.6 µM and the EC50 [5] was > 5.6 µM. For the same compound, the selectivity ratio [6] was < 1.

For `Cc1cc(C)c(-n2c(SCC(=O)Nc3ccccc3Cl)nc3cccnc32)c(C)c1`, the EC50 [3] was > 3.9 µM, the CC50 [4] was 3.9 µM and the EC50 [5] was > 3.9 µM. The selectivity ratio [6] was < 1.

For `Cc1cc(C)c(-n2c(SCC(=O)Nc3ccccc3[N+](=O)[O-])nc3cnccc32)c(C)c1`, the EC50 [2] was > 9.9 µM, the EC50 [3] was > 9.9 µM and the CC50 [4] was 9.9 µM. For the same compound, the EC50 [5] was 5.7 µM and the selectivity ratio [6] was 2.

In the case of `COC(=O)c1ccc(NC(=O)CSc2nc3cccnc3n2-c2c(C)cc(C)cc2C)c(Br)c1`, the EC50 [2] is reported as > 80 µM, the EC50 [3] is reported as > 80 µM and the CC50 [4] is reported as 80 µM. It also gave an EC50 [5] of 8.9 µM and a selectivity ratio [6] of 9.

With `O=C1Nc2ccc(Cl)cc2[C@@](C#CC2CC2)(C(F)(F)F)O1` [EFAVIRENZ] the CC50 [4] was > 6.3 µM and the selectivity ratio [6] was > 964.

With `Nc1ccn([C@H]2CC[C@@H](CO)O2)c(=O)n1` [ZALCITABINE] the EC50 [3] was 1.7 µM, the CC50 [4] was > 95 µM and the selectivity ratio [6] was > 68.

For `Cc1cc(C)c(-n2c(SCC(=O)Nc3ccc(S(N)(=O)=O)cc3Br)nc3cccnc32)c(C)c1`, the EC50 [2] was > 22 µM, the EC50 [3] was > 22 µM and the CC50 [4] was 22 µM. It also gave an EC50 [5] of 0.75 µM and a selectivity ratio [6] of 30.

With `Cc1cc(C)c(-n2c(SCC(=O)Nc3ccccc3[N+](=O)[O-])nc3cccnc32)c(C)c1` the EC50 [2] was > 39 µM, the EC50 [3] was > 39 µM and the CC50 [4] was 39 µM. For the same compound, the EC50 [5] was ≥ 6.7 µM and the selectivity ratio [6] was ≤ 6.

With `Cc1cc(C)c(-n2c(SCC(=O)Nc3ccc(C)cc3[N+](=O)[O-])nc3cnccc32)c(C)c1` the EC50 [2] was > 6.2 µM, the EC50 [3] was > 6.2 µM and the CC50 [4] was 6.2 µM. For the same compound, the EC50 [5] was ≥ 1.2 µM and the selectivity ratio [6] was ≤ 5.

In the case of `Cc1cc(C)c(-n2c(SCC(=O)Nc3ccccc3F)nc3cccnc32)c(C)c1`, the EC50 [3] is reported as > 3.7 µM, the CC50 [4] is reported as 3.7 µM and the EC50 [5] is reported as > 3.7 µM. For the same compound, the selectivity ratio [6] was < 1.

In the case of `CC(C)Nc1cccnc1N1CCN(C(=O)c2cc3cc(NS(C)(=O)=O)ccc3[nH]2)CC1` [DELAVIRDINE], the EC50 [2] is reported as > 36.2 µM, the CC50 [4] is reported as > 36 µM and the selectivity ratio [6] is reported as > 1030.

For `COC(=O)c1ccc(NC(=O)CSc2nc3cnccc3n2-c2c(C)cc(C)cc2C)c(Br)c1`, the EC50 [2] was > 27 µM, the EC50 [3] was > 27 µM and the CC50 [4] was 27 µM. The EC50 [5] was ≥ 2.5 µM and the selectivity ratio [6] was ≤ 11.

With `Cc1cc(C)c(-n2c(SCC(=O)Nc3ccccc3C)nc3cnccc32)c(C)c1` the EC50 [3] was > 22 µM, the CC50 [4] was 22 µM and the EC50 [5] was > 22 µM. The selectivity ratio [6] was < 1.

For `Cc1cc(C)c(-n2c(SCC(=O)Nc3ccc(Cl)cc3Cl)nc3cccnc32)c(C)c1`, the EC50 [3] was > 3 µM, the CC50 [4] was 3.9 µM and the EC50 [5] was > 3 µM. For the same compound, the selectivity ratio [6] was < 1.

In the case of `Cc1cc(C)c(-n2c(SCC(=O)Nc3ccc([N+](=O)[O-])cc3Cl)nc3cccnc32)c(C)c1`, the EC50 [3] is reported as > 25 µM, the CC50 [4] is reported as 25 µM and the EC50 [5] is reported as > 25 µM. The selectivity ratio [6] was < 1.

For `O=C(CSc1snnc1-c1ccc(Br)cc1Br)Nc1cccnc1Cl`, the EC50 [5] was 0.0364 µM and the selectivity ratio [6] was > 6460.

In the case of `Cc1cc(C)c(-n2c(SCC(=O)Nc3cccnc3Cl)nc3cnccc32)c(C)c1`, the EC50 [2] is reported as > 22 µM, the EC50 [3] is reported as > 22 µM and the CC50 [4] is reported as 22 µM. The EC50 [5] was 1.7 µM and the selectivity ratio [6] was 12.

With `Cc1cc(C)c(-n2c(SCC(=O)Nc3ccc([N+](=O)[O-])cc3Cl)nc3cnccc32)c(C)c1` the EC50 [2] was > 29 µM, the EC50 [3] was > 29 µM and the CC50 [4] was 29 µM. The EC50 [5] was 1.4 µM and the selectivity ratio [6] was 20.

With `Cc1cc(C)c(-n2c(SCC(=O)Nc3ccccc3C)nc3cccnc32)c(C)c1` the EC50 [3] was > 15 µM, the CC50 [4] was 15 µM and the EC50 [5] was > 15 µM. The selectivity ratio [6] was < 1.

In the case of `Cc1cc(C)c(-n2c(SCC(=O)Nc3ccccc3Br)nc3cnccc32)c(C)c1`, the EC50 [2] is reported as > 22 µM, the EC50 [3] is reported as > 22 µM and the CC50 [4] is reported as 22 µM. For the same compound, the EC50 [5] was 5.2 µM and the selectivity ratio [6] was 4.

In the case of `CC(=O)c1ccc(NC(=O)CSc2nc3cnccc3n2-c2c(C)cc(C)cc2C)c(Br)c1`, the EC50 [2] is reported as > 61 µM, the EC50 [3] is reported as > 61 µM and the CC50 [4] is reported as 61 µM. For the same compound, the EC50 [5] was 0.99 µM and the selectivity ratio [6] was 61.

In the case of `Cc1cc(C)c(-n2c(SCC(=O)Nc3ccc(C)cc3Br)nc3cnccc32)c(C)c1`, the EC50 [3] is reported as > 5.9 µM, the CC50 [4] is reported as 5.9 µM and the EC50 [5] is reported as > 5.9 µM. The selectivity ratio [6] was < 1.

With `Cc1cc(C)c(-n2c(SCC(=O)Nc3cccnc3Cl)nc3cccnc32)c(C)c1` the EC50 [3] was > 6 µM, the CC50 [4] was 6 µM and the EC50 [5] was > 6 µM. For the same compound, the selectivity ratio [6] was < 1.

In the case of `Cc1cc(C)c(-n2c(SCC(=O)Nc3ccccc3F)nc3cnccc32)c(C)c1`, the EC50 [3] is reported as > 18 µM, the CC50 [4] is reported as 18 µM and the EC50 [5] is reported as > 18 µM. The selectivity ratio [6] was < 1.

With `Cc1ccnc2c1NC(=O)c1cccnc1N2C1CC1` [NEVIRAPINE] the EC50 [2] was > 15 µM, the CC50 [4] was > 15 µM and the selectivity ratio [6] was > 75.

In the case of `CCOC(=O)c1ccc(NC(=O)CSc2nc3cnccc3n2-c2c(C)cc(C)cc2C)c(Br)c1`, the EC50 [2] is reported as > 22 µM, the EC50 [3] is reported as > 22 µM and the CC50 [4] is reported as 22 µM. For the same compound, the EC50 [5] was 4.7 µM and the selectivity ratio [6] was 5.

For `Cc1cn([C@H]2C[C@H](N=[N+]=[N-])[C@@H](CO)O2)c(=O)[nH]c1=O` [ZIDOVUDINE], the EC50 [2] was 0.01 µM, the CC50 [4] was ≥ 50 µM and the EC50 [5] was 6 µM. The selectivity ratio [6] was ≥ 8300.

For `CCOC(=O)c1ccc(NC(=O)CSc2nc3cccnc3n2-c2c(C)cc(C)cc2C)c(Br)c1`, the EC50 [2] was > 117 µM, the EC50 [3] was > 117 µM and the CC50 [4] was 117 µM. For the same compound, the EC50 [5] was 9.9 µM and the selectivity ratio [6] was 12.

In the case of `Cc1cc(C)c(-n2c(SCC(=O)Nc3ccc(C)cc3Br)nc3cccnc32)c(C)c1`, the EC50 [3] is reported as > 0.99 µM, the CC50 [4] is reported as 0.99 µM and the EC50 [5] is reported as > 0.99 µM. The selectivity ratio [6] was < 1.

In the case of `Cc1cc(C)c(-n2c(SCC(=O)Nc3ccc(Cl)cc3Cl)nc3cnccc32)c(C)c1`, the EC50 [2] is reported as > 140 µM, the EC50 [3] is reported as > 140 µM and the CC50 [4] is reported as 140 µM. For the same compound, the EC50 [5] was ≥ 1.1 µM and the selectivity ratio [6] was ≤ 127.

For `Cc1cc(C)c(-n2c(SCC(=O)Nc3ncc(C)cc3Br)nc3cccnc32)c(C)c1`, the EC50 [3] was > 102 µM, the CC50 [4] was 102 µM and the EC50 [5] was > 102 µM. The selectivity ratio [6] was < 1.
